Drawing on the RNAGym collection of RNA variant scans (doi:10.1126/science.aae0568), this text covers yeast fitness for 37 variants.

Variants at the floor of the assay were thinned out. Where only a bound is given, the exact number is not on record here.

B1: tRNA (parent)
chain: GUUCCGUUGGCGUAAUGGUAACGCGUCUCCCUCCUAAGGAGAAGACUGCGGGUUCGAGUCCCGUACGGAACG

In this series the parent is B1. In words: yeast fitness relative to wild type (ratio to wild type); higher = fitter; tRNA-Arg(CCU), competitive growth, 37 C, YPD. A digest of the protocol: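 Gene amplicons from the start population and from each of six end populations were read by 100-nucleotide paired-end sequencing. Those end populations came from pooled Saccharomyces cerevisiae strains carrying tRNA-Arg(CCU) gene variants at the native locus, competed in YPD at 37°C for 24 hours. Fitness relative to wild type was worked out from changes in genotype frequencies. Genotypes needed ≥ 100 starting reads, and estimates < 0.5 were set to 0.5.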
As to GAUCCGUUGGCGACAUGGUAACGCGUCUCCCUUCUAAGGAGAAGACUGCGGCUUCGAGUCCCGUACGGAACG [U2A U13A A14C C33U G52C], the yeast fitness was at most 0.5.
In the case of GCUCCGUUGGCGUGAUGGUAACGCGUCUCCCUCCUAAGGAGAAGACUGCGGGUUCGCGUCCCGUACGGUACG [U2C A14G A57C A69U], the yeast fitness is at most 0.5.
As to GAUCCGUUGGCGUAAGGGUAACCCGUCUCCUUCCUUAGGAGAAGACUGCGGGUUCGAGACCCGUACGGAACG [U2A U16G G23C C31U A36U U59A], the yeast fitness was at most 0.5.
In the case of GAUCCGUUGGCGUAAAGGAAACGCGUCUCCCUCCUAAGGAGAAGAUUGCGGGUUCGAGUCCCGUACGGAACG [U2A U16A U19A C46U], the yeast fitness worked out at 0.714.
With GAUCCGUUGGCGUAAUGGUAACGCGUCGCCCUCCUAAGGCGAAGACUGCGGGUUCGAGUCCCGUACCGAACG [U2A U28G A40C G67C] the figure was 0.639; with GAUCCGUUGGCGUAAUGGUAACGCGUCUCCCUCCUAAGGAGAAGACCGCGGGUUCGAGUCCCGUACGGAACG [U2A U47C], 1.08.
GAUCCGUUGGCGUAAAGGUAACGCGUCUCCCUCCUAAGGAGAAGACUGAAGGUUCGAGUCCCGUACGCAACG [U2A U16A C49A G50A G68C]: the yeast fitness was at most 0.5.
In the case of GAUCCGUUGGCGUAAUGGUAACGCGUCUCCCACCUAAGGAGAAGACUGCGGGUUCGAGUCCCGUACAGAACG [U2A U32A G67A], the yeast fitness was at most 0.5.
Next, GAUCCGUUGGCGAAAUGGUACCGCGUCUCCCUCCUAAGGAGGAGACUGCGGGUUCGAGUCCCGUACGGAACG [U2A U13A A21C A42G]: at most 0.5; GAUCCGUUGGCGUAAGGGUAACGCGUCUCCCUCCUAAGGAGGUGAUUGCGGGUUCGAGUCCUGUACGGAACG [U2A U16G A42G A43U C46U C62U]: at most 0.5.
Next, GCUCCGUUGGCGUGAUGGUAACGCGUCUCCCUCCUAAGGAGAAGACUGCGGGUUCGAGUCCCGUACGGAACG [U2C A14G]: 0.863; GAUCCGUUGGCGUAAUGGUAACGCGUCUCCCUCCUAAGGAGAAGACUGCGGGUUCGAGCCCCGUAGGGAACG [U2A U59C C66G]: 0.537.
Take GAUCCGUUGGCGUAAUGGUAACGCGUCUCCCUCCUAAGGAGAAGACUGCGGGUUCGAGCCCCGUACGGAACG [U2A U59C]: the yeast fitness was 0.995.
On to GAUCCGUUGGCGUAAUGGAAACGCGUUUCCCUCCUAAGGAGAAGACUGCGGGUUCGAGUCCCGUACAGAACG [U2A U19A C27U G67A], for which the yeast fitness was at most 0.5.
Take GAUCCGUUGGCGUAAUGGUAACGCGUCUCCCUCCUAAGGAGAAGACUGCGGGUUCGAGUCCCGAACGGAUCG [U2A U64A A70U]: the yeast fitness amounted to 1.06.
Next, GAUCCGUUGGCGUAAUGGUAACGCGUCUCCCCCCUAAGGAGAAGACUGCGGGCUCGAGUCCCGUACGGAACG [U2A U32C U53C]: at most 0.5; GAUCCGUUGGCGUAACGGUAACGCGUCUCCCUCCUAAGGAGAACACUGCGGAUUCGAGUCCCGUACGGAACG [U2A U16C G44C G52A]: at most 0.5.
Next, GAUCCGUUGGCGUAAUGGUAACGCGUCUCCCUCCUAAGGAGAAGACUGCGGGUUCGAGUCCCGAACGGAACG [U2A U64A]: 0.855.
As for GAUCCGUUGGCGUAACGGUAACGCGUCUCACUCCUAAGGAGAAGACUGCGGGUUCGAGUCCCGUACCGAACG [U2A U16C C30A G67C], the yeast fitness was 0.557.
With GAUCCGUUGGCGUAAUGGUAACGCGUCUCCCUCCAAAGGAGAAGCCUGCGGGUUCGAGUCCCGUACGGAACG [U2A U35A A45C] the figure was at most 0.5; with GAUCCGUUGGCGUAAUGGACACGCGACUCCCUCCUAAGGAGAAGACUGCGGGUUCGAGUCCCGUACGGAACG [U2A U19A A20C U26A], 0.578.
Next, GAUCCGUUGGCGUAAUGGUAACGCGUCCCCCUCCUAAGAAGAAGACUGCGGGUUCGAGUCCUGUUCGGAACG [U2A U28C G39A C62U A65U]: at most 0.5; GAUCCGUUGGCGUAAUGGUAACGCGUCUCCCCCCUAAGGAGAAGACUGCGGGUUCGAGUCCCGUACGGAACG [U2A U32C]: 0.954; GAUCCGUUGGCGUAAAGGUAACGCGUCUCCCUCCUAAGGAGAAGACUGCGGGUUCCGGUCCUGUACGGAACG [U2A U16A G56C A57G C62U]: at most 0.5.
With GCUCCGUUGGCGUCGAGGUAACGCGUCUCCCUCCUAAGGAGAAGACUGCGGGUUCGAGUCCCGUACGGAACG [U2C A14C A15G U16A] the figure was at most 0.5; with GAUCCGUUGGCGUAAUGGUAACGCGUCUCCCUCCCAAGGAGAAGACUGCGGGUUCGAGUCCCGUACGGAACG [U2A U35C], 0.875; with GAUCCGUUGGCGUAAUGGUAACGCGUCUCCCUCCUAAGGAGAAGACCGCGGGUUCGAGUCCCGUAUGGAACG [U2A U47C C66U], 0.683.
Take GAUCCGUGGGCGUAAUGGUAACGCGUCUCCCUGCUAAAGAGAAGACUGCGGGUUCGAGUCCCGUACGGAACG [U2A U8G C33G G38A]: the yeast fitness is at most 0.5.
Consider GAUCCGUUGGCGAAAUGGUAACGAGUCUCCCUCCUAAGGAGAAGCCUGCGGGUUCGAGUCCCGUACGGAACG [U2A U13A C24A A45C], for which the yeast fitness is at most 0.5.
Regarding GAUCCGUAAGCGAAAUGGUAACGAGUCUCCCUCCUAAGGAGAAGCCUGCGGGUUCGAGUCCCGUACGGAACG [U2A U8A G9A U13A C24A A45C], the yeast fitness is at most 0.5.
With GAUCCGUUGGCGUAAUGGUAACGCGUCUCCCUCCUAAGGAGAAGACUGCGGGUACGAGUCCCGUACGGAACG [U2A U54A] the figure was 0.613; with GCUCCGUUGGCGUCAUGGUAACGCGUCUCCCUCCUAAGGGGAAGACUGCGGGUUCGAGUCCCGUACGGAACG [U2C A14C A40G], 0.775; with GCUCCGUUGGCGUCAUGGUAACGCGUCUCCCUCCUAAGGCGAAGACUGCGGGUUCGAGUCCCGUACGGAACG [U2C A14C A40C], at most 0.5.
Turning to GAUCCGUUGGCGUAAUGGUAACGCGUCCCCCUCCUAAGAAGAAGACUGCGGGUUCGAGUCCCGUACGGAACG [U2A U28C G39A], the yeast fitness is 0.508.
Next, GAUCCGUCGGCGUAAUGGUAACGGGUCUCCCUCCUAAGGAGAUGAUUGCGGGUUCGAGUCCCGUACGGAACG [U2A U8C C24G A43U C46U]: at most 0.5.
For GAUCCGUUGGCGCAAUGGGAAUGCGUCUCCUUCCUAAGGUGAAGACUGCGGGUUCGAGUCCCGUACAGAACG [U2A U13C U19G C22U C31U A40U G67A], the yeast fitness was at most 0.5.
With GCUCCGUUGGCGUGAUGGUAACGCGUCUCCCUCCUAAGGAGAAGAUUGCGGGUUCGAGUCCCGUACGGAACG [U2C A14G C46U] the figure was 0.669.
